Experimental data reported in ChEMBL document CHEMBL1158126, “Sodwanone and yardenone triterpenes from a South African species of the marine sponge Axinella inhibit hypoxia-inducible factor-1 (HIF-1) activation in both breast and prostate tumor cells” (J Nat Prod, 2006).
pIC50: −log10 of the molar value.

Key:
[1] = target: T1, Hypoxia inducible factors; HIF-1-alpha, HIF-2-alpha (Homo sapiens, UniProt Q16665+Q99814); assay: Inhibition of 1,10 phenanthroline-induced HIF1 activation in human T47D cells by reporter gene assay; assay type: cell-based
Outline: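 Transfected T47D luciferase reporter cells. HIF-1 induced with the hypoxia mimetic 1,10-phenanthroline at 10 μM. Compounds from 10 mM isopropanol stocks, tested up to 30 μM. HIF-1 activity read as luciferase activity.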

PC-3 = assay: Cytotoxicity against human PC-3 cells after 48 hrs by neutral red assay; assay type: functional, cell-based; settings: PC-3, 48 h
Outline: (§1)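 Cells kept in DMEM/F12 with 10% FBS and antibiotics at 37° C, 5% CO2:95% air. Plated at 30,000 cells/well and grown 24 h. Compounds diluted in serum-free DMEM/F12 and added (n = 3). Incubated 48 h at 37° C under normoxia. Viability read by neutral red at OD540. % inhibition = 1 - OD540(treated)/OD540(control). Highest concentration tested 30 μM.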

[2] = target: T1, Hypoxia inducible factors; HIF-1-alpha, HIF-2-alpha; assay: Inhibition of hypoxia-induced HIF1 activation in human PC3 cells by reporter gene assay; assay type: cell-based; settings: pc-3
Outline: (§2)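 Luciferase reporter cells (T47D or PC-3) transfected, treated with compound and exposed to hypoxia (1% O2:5% CO2:94% N2). Normoxic comparison at 5% CO2:95% air. Compounds from 10 mM isopropanol stocks, tested up to 30 μM. Luciferase activity measured.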

[3] = target: T1, Hypoxia inducible factors; HIF-1-alpha, HIF-2-alpha; assay: Inhibition of hypoxia-induced HIF1 activation in human T47D cells by reporter gene assay; assay type: cell-based; outline: as §2
DU-145 = assay: Cytotoxicity against human DU145 cells after 48 hrs by neutral red assay; assay type: functional, cell-based; settings: DU-145, 48 h; outline: as §1
T47D = assay: Cytotoxicity against human T47D cells after 48 hrs by neutral red assay; assay type: functional, cell-based; outline: as §1
MDA-MB-231 = assay: Cytotoxicity against human MDA-MB-231 cells after 48 hrs by neutral red assay; assay type: functional, cell-based; settings: MDA-MB-231, 48 h; outline: as §1

SMILES	IC50 [1]	IC50 [2]	IC50 [3]	pIC50 (PC-3)	pIC50 (DU-145)	pIC50 (T47D)	pIC50 (MDA-MB-231)
CC1=C(CCC2=C(C)CC[C@@H]3OC(C)(C)[C@H](O)CC[C@@]23C)[C@]2(C)CCC(=O)C(C)(C)O[C@H]2CC1 [SODWANONE T]	20 µM	> 30 µM	20 µM	< 4.52	< 4.52	< 4.52	< 4.52
CC1=C(CCC2=C(C)C(=O)C(O)=C3C(C)(C)C(=O)CC[C@]23C)[C@]2(C)CCC(=O)C(C)(C)O[C@H]2CC1 [10,11-DIHYDROSODWANONE B]	30 µM	> 30 µM	20 µM	< 4.52	< 4.52	< 4.52	< 4.52
CC1=C(CCC23CCC(=O)C(C)(C)C2=C(O)C(=O)C(C)=C3C)[C@]2(C)CCC(=O)C(C)(C)O[C@H]2CC1 (stereo partly drawn) [SODWANONE U]	> 30 µM	> 30 µM	> 30 µM	< 4.52	< 4.52	< 4.52	< 4.52
C[C@H]1CC[C@@H]2OC(C)(C)[C@@H](O)CC=C2[C@@]1(C)CC[C@]1(C)[C@@H](C)CC[C@@H]2OC(C)(C)[C@@]3(O)CC[C@]21O3 [SODWANONE V]	15 µM	15 µM	15 µM	< 4.52	< 4.52	< 4.52	4.64
CC1=C(CC[C@H]2[C@]3(C)CCC(=O)C(C)(C)O[C@H]3CC[C@]2(C)O)[C@@]2(C)CCC(=O)C(C)(C)C2=C(O)C1=O [SODWANONE A]	> 30 µM	> 30 µM	20 µM	< 4.52	< 4.52	< 4.52	< 4.52
CC1=C(CC[C@@H]2[C@H](C)CC[C@@H]3OC(C)(C)C(=O)CC[C@]32C)[C@@]2(C)CCC(=O)C(C)(C)C2=C(O)C1=O [SODWANONE B]	> 30 µM	> 30 µM	> 30 µM	< 4.52	< 4.52	< 4.52	< 4.52
CC(C)C(=O)CC[C@@]1(C)[C@@H]2CC[C@H](C)[C@@]1(CC[C@@]1(C)C3=CC[C@@H](O)C(C)(C)O[C@@H]3CC[C@H]1C)O2 [SODWANONE W]			> 30 µM	< 4.52	< 4.52	< 4.52	< 4.52

More lines, main results first:

IC50 [1]	IC50 [2]	IC50 [3]	SMILES	pIC50 (PC-3)	pIC50 (DU-145)	pIC50 (T47D)	pIC50 (MDA-MB-231)
> 30 µM	> 30 µM	25 µM	C=C1CC[C@@H]2OC(C)(C)[C@H](O)CC[C@@]2(C)[C@@H]1CC[C@]1(O)[C@@H](C)CC[C@@H]2OC(C)(C)C(=O)CC[C@]21C	< 4.52	< 4.52	< 4.52	< 4.52
> 30 µM	> 30 µM	20 µM	C=C1CC[C@@H]2OC(C)(C)[C@H](OC(C)=O)CC[C@@]2(C)[C@@H]1CC[C@]1(O)[C@@H](C)CC[C@@H]2OC(C)(C)C(=O)CC[C@]21C	< 4.52	< 4.52	4.66	< 4.52
		> 30 µM	C[C@H]1CC[C@@H]2OC(C)(C)C(=O)CC[C@@]2(C)[C@]12CC[C@@H]([C@@]1(C)CC[C@@H]3OC(C)(C)C(=O)CC[C@]31C)O2 [YARDENONE]	< 4.52	< 4.52	< 4.52	< 4.52
> 30 µM	> 30 µM	> 30 µM	C[C@H]1CC[C@@H]2OC(C)(C)C(=O)CC[C@@]2(C)[C@@]12O[C@H]([C@@]1(C)CC[C@@H]3OC(C)(C)C(=O)CC[C@]31C)C[C@H]2O	< 4.52	< 4.52	< 4.52	< 4.52
